Calls of active or inactive are those of the source. The calls are words filed in the database; no cut-off is given here.
Tests used:
[1] = molecular target: T1, P2X purinoceptor 2 (Homo sapiens) (UniProt Q9UBL9); assay: Antagonist activity at human P2X2R transfected in human 1321N1 cells assessed as inhibition of ATP-induced calcium influx relative to control; type: cell-based; details: concentration not given here
T1 sequence (whole entry): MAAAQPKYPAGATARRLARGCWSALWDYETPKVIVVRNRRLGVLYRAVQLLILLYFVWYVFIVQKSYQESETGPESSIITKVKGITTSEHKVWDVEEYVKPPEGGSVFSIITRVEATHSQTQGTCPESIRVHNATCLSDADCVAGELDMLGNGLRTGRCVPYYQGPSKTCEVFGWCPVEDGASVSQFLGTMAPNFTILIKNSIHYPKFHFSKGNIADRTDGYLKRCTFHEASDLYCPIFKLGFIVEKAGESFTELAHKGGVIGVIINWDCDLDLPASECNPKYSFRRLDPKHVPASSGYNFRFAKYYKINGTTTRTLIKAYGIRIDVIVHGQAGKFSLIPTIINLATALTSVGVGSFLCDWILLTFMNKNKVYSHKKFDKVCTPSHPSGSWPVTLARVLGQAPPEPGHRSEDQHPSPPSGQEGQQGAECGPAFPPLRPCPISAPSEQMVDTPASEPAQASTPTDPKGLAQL
In short: (§1)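 1321N1 astrocytoma cells stably expressing human P2X1, P2X2, P2X3 or P2X4 receptor. Calcium influx was induced by ATP at the EC80 for each subtype. Results are given as IC50 (μM) or % inhibition at the indicated concentration.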

[2] = molecular target: T2, P2X purinoceptor 3 (Mus musculus) (UniProt Q3UR32); assay: Agonist activity at P2X3R in mouse TG sensory neurons assessed as induction of channel current at 10 uM at -65 mV holding potential by whole cell voltage clamp method relative to alpha,beta-meATP
T2 sequence (whole entry): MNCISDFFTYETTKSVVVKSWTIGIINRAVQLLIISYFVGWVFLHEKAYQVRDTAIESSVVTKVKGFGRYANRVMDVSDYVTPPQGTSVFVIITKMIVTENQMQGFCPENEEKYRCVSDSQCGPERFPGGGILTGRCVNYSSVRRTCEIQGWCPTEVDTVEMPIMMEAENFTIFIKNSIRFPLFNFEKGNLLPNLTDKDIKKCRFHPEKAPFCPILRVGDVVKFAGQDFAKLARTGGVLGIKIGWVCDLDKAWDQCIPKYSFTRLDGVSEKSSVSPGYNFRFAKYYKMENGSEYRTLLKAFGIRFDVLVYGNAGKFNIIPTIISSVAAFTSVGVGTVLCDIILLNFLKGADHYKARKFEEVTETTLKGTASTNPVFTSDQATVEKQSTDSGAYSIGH

[3] = molecular target: T3, P2X purinoceptor 7 (Homo sapiens, UniProt Q99572); assay: Antagonist activity at human P2X7R transfected in human 1321N1 cells assessed as inhibition of Bz-ATP-induced calcium influx; type: cell-based
T3 sequence (Q99572 whole entry): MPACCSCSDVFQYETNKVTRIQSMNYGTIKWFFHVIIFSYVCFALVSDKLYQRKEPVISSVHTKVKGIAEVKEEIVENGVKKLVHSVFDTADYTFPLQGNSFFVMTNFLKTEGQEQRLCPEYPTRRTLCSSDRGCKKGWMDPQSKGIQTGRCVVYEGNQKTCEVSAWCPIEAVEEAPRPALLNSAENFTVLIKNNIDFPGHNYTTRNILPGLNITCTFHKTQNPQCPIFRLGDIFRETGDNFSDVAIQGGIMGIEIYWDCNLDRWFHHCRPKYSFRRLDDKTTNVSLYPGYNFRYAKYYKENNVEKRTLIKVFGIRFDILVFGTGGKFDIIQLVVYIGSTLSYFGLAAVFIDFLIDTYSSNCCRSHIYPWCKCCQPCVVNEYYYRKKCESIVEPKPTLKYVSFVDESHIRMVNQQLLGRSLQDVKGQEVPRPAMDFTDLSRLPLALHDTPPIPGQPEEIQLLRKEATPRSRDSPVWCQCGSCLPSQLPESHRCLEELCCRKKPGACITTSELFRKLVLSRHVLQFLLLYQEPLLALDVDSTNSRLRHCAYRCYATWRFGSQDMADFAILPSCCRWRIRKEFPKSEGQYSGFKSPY

[4] = molecular target: T4, P2X purinoceptor 7 (Homo sapiens) (UniProt Q99572); assay: Antagonist activity at human P2X7R transfected in human 1321N1 cells assessed as inhibition of Bz-ATP-induced calcium influx relative to control; type: cell-based; details: concentration not given here
T4 sequence (whole entry): T3 sequence (Q99572 whole entry)

[5] = molecular target: T5, P2X purinoceptor 2 (Homo sapiens, UniProt Q9UBL9); assay: Antagonist activity at human P2X2R transfected in human 1321N1 cells assessed as inhibition of ATP-induced calcium influx; type: cell-based; in short: as §1
T5 sequence (Q9UBL9 whole entry): T1 sequence (whole entry)

[6] = molecular target: T6, P2X purinoceptor 4 (Homo sapiens, UniProt Q99571); assay: Antagonist activity at human P2X4R transfected in human 1321N1 cells assessed as inhibition of ATP-induced calcium influx; type: cell-based; in short: as §1
T6 sequence (Q99571 whole entry): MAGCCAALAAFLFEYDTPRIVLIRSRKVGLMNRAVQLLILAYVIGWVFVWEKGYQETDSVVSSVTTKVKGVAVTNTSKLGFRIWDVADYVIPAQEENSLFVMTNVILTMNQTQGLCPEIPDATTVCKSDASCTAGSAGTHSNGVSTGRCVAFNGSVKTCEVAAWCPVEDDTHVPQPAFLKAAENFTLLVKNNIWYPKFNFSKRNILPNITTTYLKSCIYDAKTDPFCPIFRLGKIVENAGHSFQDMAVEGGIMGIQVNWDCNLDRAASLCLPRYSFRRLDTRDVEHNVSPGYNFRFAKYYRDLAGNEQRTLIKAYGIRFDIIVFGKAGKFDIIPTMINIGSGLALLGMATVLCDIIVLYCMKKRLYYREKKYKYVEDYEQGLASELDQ

[7] = molecular target: T7, P2X purinoceptor 3 (Mus musculus, UniProt Q3UR32); assay: Antagonist activity at P2X3R in mouse TG sensory neurons assessed as inhibition of P2X3R agonist alpha,beta-meATP-induced current at -65 mV holding potential by whole cell voltage clamp method
T7 sequence (Q3UR32 whole entry): T2 sequence (whole entry)
In short: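 Mouse trigeminal sensory neurons were recorded by whole-cell patch clamp. Test compound (0.001–10 μM) was applied before 10 μM α,β-meATP, and inhibition of the agonist-evoked P2X3 current was measured. IC50 was taken from concentration–inhibition curves. N = 5–6 cells.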

[8] = molecular target: T8, P2X purinoceptor 1 (Homo sapiens, UniProt P51575); assay: Antagonist activity at human P2X1R transfected in human 1321N1 cells assessed as inhibition of ATP-induced calcium influx; type: cell-based; in short: as §1
T8 sequence (P51575 whole entry): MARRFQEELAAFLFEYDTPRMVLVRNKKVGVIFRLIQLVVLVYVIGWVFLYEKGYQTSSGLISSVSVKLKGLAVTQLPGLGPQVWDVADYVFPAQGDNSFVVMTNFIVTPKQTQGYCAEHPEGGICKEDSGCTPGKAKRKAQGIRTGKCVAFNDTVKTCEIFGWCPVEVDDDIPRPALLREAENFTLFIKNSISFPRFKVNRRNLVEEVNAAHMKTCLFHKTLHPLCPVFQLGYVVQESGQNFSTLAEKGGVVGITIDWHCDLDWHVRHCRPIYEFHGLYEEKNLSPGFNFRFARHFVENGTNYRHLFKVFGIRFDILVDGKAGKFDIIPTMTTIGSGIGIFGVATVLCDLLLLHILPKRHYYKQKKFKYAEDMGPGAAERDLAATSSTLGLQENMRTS

`Nc1ncnc2c1ncn2[C@@H]1O[C@H](COP(=O)(O)CP(=O)(O)OP(=O)(O)O)[C@H]2OC3(CCCCC3)O[C@H]21` was tested. Which inhibition [1] did it give?
The inhibition was 9%.

What about the Activity [2] of the same compound?
The Activity was “inactive”.

What about the IC50 [3] of the same compound?
Its IC50 is > 100 µM.

And the inhibition [4]?
Its inhibition is -1%.

And the IC50 [5]?
Its IC50 is > 100 µM.

And the IC50 [6]?
The IC50 was > 100 µM.

What about the IC50 [7] of the same compound?
The IC50 was 0.127 µM.

And the IC50 [8]?
The IC50 was > 100 µM.

What does the source list for `Nc1ncnc2c1ncn2[C@@H]1O[C@H](COP(=O)(O)OP(=O)(O)OP(=O)(O)O)[C@H]2OCO[C@H]21`?
inhibition [1]: 36%; Activity [2]: inactive; IC50 [3]: > 100 µM; inhibition [4]: 21%; IC50 [5]: > 100 µM; IC50 [6]: > 100 µM; IC50 [7]: > 1 µM; IC50 [8]: > 100 µM

Which results are given for `CC1(C)O[C@@H]2[C@H](O1)[C@@H](COP(=O)(O)OP(=O)(O)OP(=O)(O)O)O[C@H]2n1cnc2c(N)ncnc21`?
inhibition [1]: 6%; Activity [2]: inactive; IC50 [3]: > 100 µM; inhibition [4]: 5%; IC50 [5]: > 100 µM; IC50 [6]: 48 µM; IC50 [7]: 0.024 µM; IC50 [8]: 41.1 µM

From ChEMBL document CHEMBL4433213, “Investigation on 2',3'-O-Substituted ATP Derivatives and Analogs as Novel P2X3 Receptor Antagonists” (ACS Med Chem Lett, 2019)
